Data reported in PubChem BioAssay AID624393 (The Scripps Research Institute Molecular Screening Center, 2012).
“And” between values parts separate entries of the source, which are not always exact repeats. Equal entries are not always repeated.

Target: Induced myeloid leukemia cell differentiation protein Mcl-1 (Homo sapiens) (UniProt Q07820)
Experiment: blockers of MCL1–BIM BH3 interaction – biochemical, fluorescence polarization, assay provider data, probe compound, late-stage follow-up (AID 624393)
Settings: GST-MCL1 / FITC-Bim BH3 peptide
How it was run: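 signal = fluorescence polarization (mP) | assay system = E. coli-expressed GST-MCL1 fusion protein with FITC-labelled Bim BH3 peptide | input = GST-MCL1 fusion protein at 12.5 nM | doses = compound dilution series in DMSO | buffer or medium = PBS with 0.001% Brij | times = 20 min at room temperature | probe or stimulus = FITC-labelled Bim BH3 peptide probe at 4 nM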

Chain of Induced myeloid leukemia cell differentiation protein Mcl-1 (Homo sapiens) (Q07820 whole entry, looked up): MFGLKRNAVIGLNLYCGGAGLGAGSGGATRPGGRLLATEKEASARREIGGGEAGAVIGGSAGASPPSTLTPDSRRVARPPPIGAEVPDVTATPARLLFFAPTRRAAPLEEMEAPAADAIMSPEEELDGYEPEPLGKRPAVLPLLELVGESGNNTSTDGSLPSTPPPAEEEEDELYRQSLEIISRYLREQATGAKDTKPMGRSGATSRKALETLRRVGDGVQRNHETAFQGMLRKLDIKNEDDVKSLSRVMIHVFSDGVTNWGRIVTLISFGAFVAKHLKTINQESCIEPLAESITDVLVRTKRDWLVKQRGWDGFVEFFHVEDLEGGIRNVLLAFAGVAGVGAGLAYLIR

- IC50: 250 nM and 310 nM
SMILES: CCN1CCN(C(c2ccc(C(F)(F)F)cc2)c2ccc3cccnc3c2O)CC1 (stereo unspecified)
